The test system of series [1] is U87-MG cells. As to the kind of experiment: MTT. Format: cell-based, human. The note with it: for IC50: read-out: IC50,dark, 4 h incubation in dark, dark 20 min, then 16 h dark. Put shortly: (§1)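 In an MTT assay, cells were incubated with test compound in the dark for 4 h. They were then kept dark or irradiated at 450 nm (10 mW cm−2) for 20 min, and held a further 16 h in the dark. IC50 values were obtained under dark and light conditions, and the phototoxicity index was taken as IC50,dark/IC50,light.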

In series [2] the test system is MCF-7 cells. As to the kind of experiment: MTT. The note with it: for IC50: read-out: IC50,dark, 4 h incubation in dark, dark 20 min, then 16 h dark. Type of series: cell-based. In short, it runs like this:
as §1

Series [3] deals with HEK293 cells. Description: MTT. Type of series: cell-based. Conditions: for IC50: read-out: IC50,dark, 4 h incubation in dark, dark 20 min, then 16 h dark. Put shortly:
as §1

The nature of the next series: Photophysical. Format: physicochemical. The note with it: for λem: λex = 350 nm; for τo: λex = 375 nm.
A short description of series [4]: Singlet oxygen quantum yield with 1,3-diphenylisobenzofuran as scavenger. Type of series: physicochemical. The note with it: aerated CH3CN, 298 K, λex = 450 nm.
Series [5] in a line: Emission response upon photoirradiation at 450 nm. Format: physicochemical. The note with it: for Emission lifetime τ after photoirradiation / λem after photoirradiation: 10 μM, aerated PBS/DMSO (9:1), 450 nm (10 mW cm−2) 20 min; for λem after photoirradiation: λex = 350 nm. Put shortly: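 Test compound (10 μM) in aerated PBS/DMSO (9:1, v/v) was irradiated at 450 nm (10 mW cm−2) for 20 min at 298 K. Photoproducts were followed by RP-HPLC and identified by ESI-MS. Emission was recorded before and after irradiation (λex 350 nm), and I/Io was taken as the ratio of these intensities. Lifetimes were measured at emission maxima (λex 375 nm).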

Series [6] in a line: Phosphorogenic response towards BCN-OH. Format: physicochemical. Conditions: 10 μM, BCN-OH 500 μM, aerated PBS/DMSO (9:1), dark 16 h; for λem after incubation with BCN-OH: λex = 350 nm. Put shortly:
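Test compound (10 μM) was incubated with excess BCN-OH (500 μM) in aerated PBS/DMSO (9:1, v/v) at 298 K in the dark for 16 h. Emission was recorded with λex 350 nm, and I/Io was taken as intensity with versus without BCN-OH. Lifetimes were measured at emission maxima (λex 375 nm).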

Series [7] concerns U87-MG cells. As to the kind of experiment: Cellular uptake by ICP-MS. Format: cell-based, human. Conditions: 5 µM, 4 h, 37°C.
Series [8] deals with MCF-7 cells. As to the kind of experiment: Cellular uptake by ICP-MS. Format: cell-based. The note with it: 5 µM, 4 h, 37°C.
Series [9] has as its system HEK293 cells. As to the kind of experiment: Cellular uptake by ICP-MS. Format: cell-based. Conditions: 5 µM, 4 h, 37°C.
For series [10], the system named is U87-MG cells. Description: Annexin V/propidium iodide flow cytometry. Type of series: cell-based, human. Conditions: 1 μM, 4 h, photoirradiation at 450 nm (10 mW cm−2) 20 min. Put shortly:
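Cells were pretreated with test compound (1 μM, 4 h), then kept unirradiated or continuously irradiated at 450 nm (10 mW cm−2) for 20 min. They were stained for 15 min with Alexa Fluor 647–Annexin V (λex 638 nm) and propidium iodide (100 μg mL−1 stock; λex 561 nm). Analysis was by flow cytometry.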
Background: A flow cytometer gives signals particle by particle.

The test system of series [11] is U87-MG cells. As to the kind of experiment: Cellular uptake mechanism studies. Type of series: cell-based, human. The note with it: 20 µM, 1 h.
In series [12] the test system is U87-MG cells. As to the kind of experiment: Cell death mechanism studies by LSCM. Type of series: cell-based, human. The note with it: 5 μM, 4 h. Put shortly: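 For mitochondrial membrane potential, live cells were pretreated with test compound (5 μM, 4 h), then left unirradiated or irradiated at 450 nm (10 mW cm−2) for 20 min. They were stained with rhodamine 123 (5 μM, 15 min) and imaged by confocal microscopy (λex 488 nm, λem 500–550 nm).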

[13] abbreviates: potassium phosphate buffer (50 mM, pH 7.4)/CH3CN (1:1), 298 K.
Where [14] appears, read: + RGD peptide pretreatment (50 µM, 30 min).

By IC50 is commonly meant the concentration needed to halve the response being measured. With [Ir(pqe)2(bpy-CONH2)](PF6) [complex 4], the “PI (IC50,dark/IC50,light)” value with U87-MG cells [1] turned out to be 103; in the series on MCF-7 cells [2] it was 105; with HEK293 cells [3] it was 100. In addition, the IC50 in the series with U87-MG cells [1] worked out at 4.1 ± 0.2 µM; in the series on MCF-7 cells [2], 4.2 ± 0.1 µM; with HEK293 cells [3], 5 ± 0.1 µM. The λem in “Photophysical” (CH3CN, 298 K) is 631 nm; in the series “Photophysical” (setting [13]) it was 648 nm. Further, the τo was 0.67 μs in the series “Photophysical” (CH3CN, 298 K); 4.23 μs in the series “Photophysical” (EtOH/MeOH (4:1) glass, 77 K); 0.34 μs in “Photophysical” (setting [13]). The substance further showed a Φem in “Photophysical” (setting [13]) of 0.02.

Take “[Ir(pqe)2(bpy-CONH-S-Tz-Cl)](PF6) [complex 1]”: in “Photophysical” (CH3CN, 298 K), the λem was 632 nm and the τo was 0.68 μs. For the same substance, the τo in the series “Photophysical” (EtOH/MeOH (4:1) glass, 77 K) was found to be 4.25 μs. Also, in “Photophysical” (setting [13]), the Φem came out at 0.002, the λem stood at 650 nm and the τo came to 0.23 μs. Moreover, in series [4], the “1O2 quantum yield (ΦΔ)” value came out at 0.55.

As for “[Ir(pqe)2(bpy-CONH-S-Tz-S-Et)](PF6) [complex 2]”, in the series on U87-MG cells [1], the “PI (IC50,dark/IC50,light)” value worked out at 138 and the IC50 is 11 ± 1 µM. Moreover, in the series with MCF-7 cells [2], the “PI (IC50,dark/IC50,light)” value was determined as 150 and the IC50 came to 15 ± 1 µM. Moreover, in the series on HEK293 cells [3], the “PI (IC50,dark/IC50,light)” value came out at 133 and the IC50 worked out at 12 ± 1 µM. In “Photophysical” (CH3CN, 298 K), this substance returned a λem of 631 nm and a τo of 0.60 μs. This substance also registered a τo in “Photophysical” (EtOH/MeOH (4:1) glass, 77 K) of 4.38 μs. In the series “Photophysical” (setting [13]), this substance had a Φem of 0.002, a λem of 650 nm and a τo of 0.18 μs. Also, the “1O2 quantum yield (ΦΔ)” value in series [4] came to 0.60. In [5], the “Emission lifetime τ after photoirradiation” value stood at 0.29 μs and the λem after photoirradiation came to 648 nm. In series [6], the “Emission lifetime τ after incubation with BCN-OH” value is given as 0.37 μs and the “λem after incubation with BCN-OH” value was determined as 631 nm.

In the case of “[Ir(pqe)2(bpy-CONH-S-Tz-S-RGD)](CF3COO) [conjugate 1-RGD]”, the “PI (IC50,dark/IC50,light)” value in the series on U87-MG cells [1] was 325; in the series with MCF-7 cells [2], 236; with HEK293 cells [3], above 38. The values for the IC50 in the series with U87-MG cells [1] and in the series with HEK293 cells [3] were 26 ± 1 µM and above 50 µM, respectively. Further, the “Amount of iridium per average cell” value was 0.34 fmol in the series with U87-MG cells [7] (setting [14]); 0.70 fmol with U87-MG cells [7] (− RGD); 0.25 fmol in the series with MCF-7 cells [8] (setting [14]); 0.32 fmol in the series on MCF-7 cells [8] (− RGD); 0.030 fmol in the series on HEK293 cells [9] (setting [14]); 0.032 fmol in the series on HEK293 cells [9] (− RGD). Further, in the series with U87-MG cells [10], the “Population of apoptotic cells” value is recorded as 98.28%. Moreover, the Φem stood at 0.003 in the series “Photophysical” (CH3CN, 298 K) and 0.001 in the series “Photophysical” (setting [13]). The λem in the series “Photophysical” (CH3CN, 298 K) was 631 nm; in the series “Photophysical” (setting [13]) it was 648 nm. The τo in “Photophysical” (CH3CN, 298 K) was found to be 0.58 μs; in “Photophysical” (EtOH/MeOH (4:1) glass, 77 K), 4.14 μs; in “Photophysical” (setting [13]), 0.19 μs. The “Emission lifetime τ after photoirradiation” value in series [5] stood at 0.26 μs. In [5], this substance gave a λem after photoirradiation of 648 nm. Besides, in [5] (steady-state irradiation at 450 nm, 298 K), the “Time to complete photodissociation of S,S-tetrazine moiety” value turned out to be 20 min. Besides, in series [6], the “Emission lifetime τ after incubation with BCN-OH” value was found to be 0.33 μs. The “λem after incubation with BCN-OH” value in series [6] was found to be 632 nm. Further, the “Cellular uptake efficiency after metabolic or endocytosis inhibitors” value in the series with U87-MG cells [11] (2-deoxy-D-glucose and oligomycin, or NH4Cl or chloroquine) was “substantially reduced”. For the same substance, in the series with U87-MG cells [11] (4 °C), the “Amount of intracellular iridium at low temperature vs 37 °C” value is given as “significantly decreased”. Besides, the “Internalisation after cation transporter inhibitor” value with U87-MG cells [11] (tetraethylammonium chloride (1 mM) pretreatment) is given as “remained unaffected”. The “Intracellular ROS (CM-H2DCFDA emission)” value in the series with U87-MG cells [12] (450 nm 20 min vs dark) is listed as “effective intracellular ROS generation”. Besides, the “Mitochondrial membrane potential (rhodamine 123 emission)” value in the series on U87-MG cells [12] (after 450 nm 20 min vs dark) is given as “significantly diminished in intensity”.

For the substance “[Ir(pqe)2(bpy-CONH-SCN)](PF6) [complex 3]”, the figures for the “PI (IC50,dark/IC50,light)” value in the series on U87-MG cells [1], in the series with MCF-7 cells [2] and in the series on HEK293 cells [3] were 135, 125 and 88, respectively. For the same substance, the IC50 in the series with U87-MG cells [1] was determined as 2.7 ± 0.1 µM; in the series on MCF-7 cells [2], 2.5 ± 0.1 µM; in the series with HEK293 cells [3], 3.5 ± 0.2 µM. Further, the λem amounted to 634 nm in the series “Photophysical” (CH3CN, 298 K) and 648 nm in the series “Photophysical” (setting [13]). The τo in “Photophysical” (CH3CN, 298 K) is recorded as 0.69 μs; in “Photophysical” (EtOH/MeOH (4:1) glass, 77 K), 4.79 μs; in “Photophysical” (setting [13]) it was 0.35 μs. The substance also had a Φem in “Photophysical” (setting [13]) of 0.02. The “1O2 quantum yield (ΦΔ)” value in series [4] was 0.81.

Source of the values: PMC12123436 (RSC Chemical Biology, 2025).
